Most compounds without a hit are left out; they make up all but 5.7% or so of the library.
SKKanGAS inh: SKKanGAS growth inhibition | S. pyogenes SKKanGAS, kanamycin growth, BacTiter-Glo, 6 h | inhibition, % at 7.5 µM | 300,000 compounds, 1.3% hits | AID 1662;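 active means mean replicate score, as percent of positive control median, at least 50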;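 further: strain carries kanamycin resistance gene driven by streptokinase promoter and grows in 40 µg/ml kanamycin; loss of luminescence reflects streptokinase promoter inhibition or plain growth inhibition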
CSC inhib: cancer stem cell inhibition. AID 2717. cancer stem cell-like cells viability, luminescence. inhibition, % at 7.5 µM. 300,000 compounds, 1.1% hits; in the data active means inhibition above about 75%; tested in HMLE shEcad cells
Calb FLC: affects C. albicans growth with fluconazole; growth inhibition, % (test concentration not listed); AID 1979; C. albicans CaCi-2 (fluconazole-resistant clinical isolate) + fluconazole, Alamar Blue growth, 48 h; 300,000 compounds, 0.57% hits;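 active means growth inhibition above about 58% in most replicates, limit read from the data, passing the limit was not always enough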;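 further: all wells also contain fluconazole at 8 µg/ml as a sub-toxic cotreatment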
T cruzi repl: blocks replication of Trypanosoma cruzi; T. cruzi beta-gal in NIH3T3, luminescence, 90 h; inhibition, % (concentration not given with the values); 300,000 compounds, 1.4% hits;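 active means mean inhibition across valid replicates above about 55%, limit read from the data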;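 further: signal also drops with host cell toxicity which is not excluded here; higher percent means less beta-gal luminescence so fewer parasites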
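System – NIH/3T3 host cells with β-galactosidase reporter T. cruzi · Doses – single 50 nL compound addition per well in DMSO · Reagent – 5000 T. cruzi trypomastigotes/well · Medium – Low-serum DMEM with 2% FBS · Timing – ≥90 h infection period, 3 h prior cell attachment · Evaluation – parasite load inhibition, % · Technique – GalScreen luminescence, 60 min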
Mdm2-MdmX inh: disrupts the human Mdm2-MdmX interaction; O15151+Q00987; SaOS-2 split-luciferase Mdm2/MdmX complementation, luminescence; inhibition, % at 8 µM; 330,000 compounds, 3% hits;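 active means inhibition of at least 50% at 8 µM in the primary screen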
Beta cell apopt: blocks beta cell apoptosis. INS-1E cytokine-induced death, ATP luminescence, 48 h; percent of positive-control rescue, neutral wells zero. protection from apoptosis, % (test concentration not listed). 300,000 compounds, 0.8% hits. AID 435005;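 active means Every replicate reaches about 75%, or at least half do and their mean reaches it too, limit read from the data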;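 further: higher means more ATP so stronger rescue from cytokine killing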
Each line names hits and unclear results; the compound was inactive in the other large screens.

O=C(Nc1nnc(-c2ccc(Cl)cc2)o1)C1=COCCO1	none (no result: Beta cell apopt)
COc1ccc(/C=C2\SC(=S)N(CCC(=O)Nc3cccc(O)c3)C2=O)cc1OC	none
Cc1ccc(CN2CCN(Cc3ccc(-n4cccn4)cc3C)CC2CCO)cc1 (stereo not given)	T cruzi repl 62
CC(=O)OCC1=C(C(=O)O)N2C(=O)C(NC(=O)C(C)Cn3nc(C)c(Cl)c3C)C2SC1 (stereo not given)	SKKanGAS inh 100.9
CCCc1cc(NCc2ccccn2)n2nc(C)c(-c3ccccc3)c2n1	SKKanGAS inh 94.0, T cruzi repl 54.6
O=C(CN1CCN(c2cccc(Cl)c2)CC1)Nc1ccc([N+](=O)[O-])cc1C(=O)Nc1ccccc1F	T cruzi repl 65
Cc1ccccc1C(=O)Nc1cccc(-c2ccc(N3CCOCC3)nn2)c1	none (no result: CSC inhib)
CC(C)CNC(=O)CSc1n[nH]c(=O)n1CCc1ccccc1	none
Cc1cc(Oc2ccccc2)nc(-c2ccccc2O)n1	Calb FLC 104.2
COc1ccc(N(C)C(=O)CN(C)S(=O)(=O)c2ccc3c(c2)c(=O)n(C)c(=O)n3C)c(OC)c1	none
C/C(=N\NC(=O)c1cccc(N/N=C(\C)c2cc(O)ccc2O)c1)c1cc(O)ccc1O	Calb FLC 103
COc1ccc(C(=O)Nc2cc(C)on2)c(OC)c1	none (no result: Beta cell apopt)
O=C(Nc1ccc(N2CCN(C(=O)c3ccccc3)CC2)cc1)c1ccc([N+](=O)[O-])o1	none (no result: CSC inhib, Mdm2-MdmX inh, Beta cell apopt)
O=C(Nc1nc(-c2ccccn2)cs1)c1ccc2c(c1)OCCO2	SKKanGAS inh 83.5
Cc1cccc(NC(=O)c2cc(-c3cc(C)cc(C)c3O)n[nH]2)c1	CSC inhib 76.2
CC[C@]12c3[nH]c4cc(CCC(=O)N(C)C)ccc4c3CCN1C(=O)[C@@H](CC(=O)NCCc1ccccn1)C[C@@H]2C(=O)N1CCN(C(=O)C2CC2)CC1	none (no result: SKKanGAS inh, CSC inhib, Calb FLC, T cruzi repl, Beta cell apopt)
Cc1ccc(-c2nnc3n2N=C(c2ccc(Br)cc2)CS3)cc1	none
Cc1noc2ncc(C(=O)c3cc(F)ccc3O)cc12	none
CN(C)CCOc1ccc(C(C)(C)c2ccccc2)cc1	CSC inhib 146
CC(=O)Nc1ccc(NC(=O)C(C)Sc2nnc(C3CC3)n2-c2ccccc2)cc1 (stereo not given)	none (no result: SKKanGAS inh, CSC inhib, Calb FLC, T cruzi repl, Beta cell apopt)
O=C(CSc1nnc(C2CC2)n1CC1CCCO1)Nc1ccccc1Cl (stereo not given)	none
CCOC(=O)C(=NC(C)(C)C)NNc1cc(Cl)ccc1Cl	SKKanGAS inh 78
CC(C)(C)c1ccc(O)c(O)c1	CSC inhib 86 (no result: SKKanGAS inh, Calb FLC, T cruzi repl)
CCCc1ccc2oc(C(=O)N3CCN(c4cnccn4)CC3)c(C)c2c1	none
Cc1ccc(C)c(S(=O)(=O)N2CCN(C(=O)CCc3c[nH]c4ccccc34)CC2)c1	none (no result: SKKanGAS inh, Calb FLC, T cruzi repl)
CCn1c(=O)c(C(=O)NNC(=O)c2ccc(Cl)cc2Cl)c(O)c2ccccc21	SKKanGAS inh 75
O=c1cc(O)nc(SCc2ccc(Cl)cc2)[nH]1	SKKanGAS inh 104
CC(Sc1nnc(C2CC2)n1C1CC1)C(=O)N(C)Cc1cccc(F)c1 (stereo not given)	none (no result: SKKanGAS inh, CSC inhib, Calb FLC, T cruzi repl)
CCC(C)NCCOCCOc1ccc(F)cc1 (stereo not given)	T cruzi repl 55.0
c1ccc(CCNc2nc(-c3ccccn3)cs2)cc1	SKKanGAS inh 120.7
COc1ccccc1CN(C)C(=O)c1cccc(S(=O)(=O)N2CCc3ccccc3C2)c1	none (no result: SKKanGAS inh, CSC inhib, Calb FLC, T cruzi repl)
CC(C)(C)OC(=O)NCc1ccc(CNC(=O)c2nc[nH]c2C(=O)NCc2ccc(CNC(=O)OC(C)(C)C)cc2)cc1	none (no result: SKKanGAS inh, CSC inhib, Calb FLC, T cruzi repl)
CCCCOc1ccc(/C=N/NC(=S)Nc2cccc(C)c2C)cc1	none
COc1ccc(-c2c[n+]3c(n2-c2ccccc2)CCCCC3)cc1	Calb FLC 112.3, T cruzi repl inconclusive, Beta cell apopt 115.3
O=C(COC(=O)CCc1ccccc1)Nc1ccc(F)cc1Cl	none (no result: Beta cell apopt)
CCCn1c(=O)c(C(=O)NNC(=O)c2ccc(Cl)cc2Cl)c(O)c2ccccc21	SKKanGAS inh 70 (no result: Calb FLC)
Cc1cccc(OCC(=O)Nc2ccc(C(=O)NCc3cccnc3)cc2)c1	Beta cell apopt 112.9
COC(=O)c1ccc(/C=C/c2c(-c3ccc(OC)cc3)oc3ccc(N4CCOCC4)cc23)cc1	CSC inhib 109.0
CCN1C(=O)C(Cc2nc3ccccc3c(=O)n2-c2ccccc2)c2ccccc21 (stereo not given)	none
CCCn1c(=O)c(C(=O)NNS(=O)(=O)c2ccc(Cl)cc2)c(O)c2ccccc21	SKKanGAS inh 96, CSC inhib 86
CC(C)(C)NC(=O)c1ccc(NC(=O)c2ccccc2-c2ccccc2C(=O)O)cc1	none
NNc1nc(-c2ccccc2)cc(-c2ccccc2O)n1	Calb FLC inconclusive, Beta cell apopt 79
COc1cc(-c2noc(C)c2C#CCO)cc(OC)c1OC	none
O=C(/C=C/c1ccco1)NCC1OCCc2ccccc21 (stereo not given)	CSC inhib 111, Beta cell apopt 107
COc1ccccc1NC(=O)NNC(=O)c1ccc2ccccc2c1O	none
Cc1ccc(Cl)cc1NC(=O)[C@@H]1CCC(=O)N1C1OC(=O)c2ccccc21 (stereo not given in full)	none
CN(C)c1cccc(C(=O)NN2C(=O)NC3(CCCCC3)C2=O)c1	none (no result: SKKanGAS inh, CSC inhib, Calb FLC, T cruzi repl)
C/C(=N\Nc1ccc(S(=O)(=O)Nc2ccc(Cl)cc2)cc1[N+](=O)[O-])c1ccc(N2CCOCC2)cc1	none
Cc1ccc(CN2CCN(Cc3cccc(-n4cccn4)c3)CC2CCO)cc1 (stereo not given)	none
O=[N+]([O-])c1ccc(S(=O)(=O)N2CCN(Cc3c[nH]c4ccccc34)CC2)cc1	T cruzi repl 74 (no result: CSC inhib)
OC(COc1ccc2cc(Br)ccc2c1)CN1CCCC1 (stereo not given)	T cruzi repl 70 (no result: CSC inhib)
Cc1cc(C)cc(NS(=O)(=O)c2ccc3[nH]cc(C(=O)NCc4ccco4)c(=O)c3c2)c1	CSC inhib 99.1
COc1ccc(F)cc1C(=O)C1CCCN(Cc2ccc3c(c2)OCCO3)C1 (stereo not given)	none
CC1CCc2c(sc3ncnc(N4CCOCC4)c23)C1 (stereo not given)	Calb FLC 88
Clc1cccc(N/N=C(\Cc2nc3ccccc3[nH]2)c2ccccc2)c1	SKKanGAS inh 91, Calb FLC inconclusive
Cc1sc2nc(SCCN(C)C)n(-c3ccccc3)c(=O)c2c1-c1ccc(F)cc1	CSC inhib 109.1
CC(C)CCOc1cccc(OCC(=O)Nc2ccncc2)c1	Calb FLC 107.6
CC(C)Oc1ccc(C(=O)/C=C2/C(=O)Nc3ccccc32)cc1	CSC inhib 102
O=C(N=Nc1c(O)[nH]c2ccccc12)c1cccs1	none
OC(COc1cccc2ccccc12)CN1CCN(c2ccccc2Cl)CC1 (stereo not given)	SKKanGAS inh inconclusive, CSC inhib 114 (no result: Mdm2-MdmX inh)

Screens as filed in PubChem BioAssay.
